Laboratory results: ChEMBL document CHEMBL1134286, “Novel erythromycin derivatives with aryl groups tethered to the C-6 position are potent protein synthesis inhibitors and active against multidrug-resistant respiratory pathogens” (J Med Chem, 2001)
≈ marks a conversion by molar mass, not a printed value.

Columns and labels:
Mus musculus [1] = organism: Mus musculus; test: Mouse protection tests for effective dose against Staphylococcus aureus 10649 ((erythromycin susceptible strain)) infected mice; format: functional
Mus musculus [2] = organism: Mus musculus; test: Effective dose against Streptococcus pneumoniae 6303 (erythromycin susceptible strain); format: functional
Streptococcus pneumoniae [3] = test: Cell free inhibiting activity against Streptococcus pneumoniae 1813 (methylated ribosomes for transcription/translation assay); format: functional
Streptococcus pneumoniae [4] = test: Minimum inhibitory concentration against Streptococcus pneumoniae 6303 (erythromycin susceptible strain); format: functional
How it was run: (§1)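 MICs were determined by agar dilution following National Committee for Clinical Laboratory Standards recommendations. Values are in µg/mL.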

Streptococcus pneumoniae [5] = test: Cell free inhibiting activity against Streptococcus pneumoniae 5635(Wild type ribosomes for transcription/translation assay); format: functional
How it was run: (§2)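 Cell-free coupled transcription/translation assay using bacterial ribosome S-30 extracts. Wild-type ribosomes were isolated from the erythromycin-susceptible strain S. pneumoniae 5635. Inhibition is reported as IC50 (µM).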

Staphylococcus aureus [6] = test: Minimum inhibitory concentration against Staphylococcus aureus 10649 (erythromycin susceptible strain); format: functional; how it was run: as §1
Mus musculus [7] = organism: Mus musculus; test: Mouse protection tests for effective dose against Streptococcus pneumoniae 6303 ((erythromycin susceptible strain)) infected mice; format: functional
Streptococcus pneumoniae [8] = test: Minimum against Streptococcus pneumoniae 6303 (erythromycin susceptible strain); format: functional
How it was run: (§3)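 Whole-cell MIC determined by agar dilution following National Committee for Clinical Laboratory Standards recommendations; values expressed in µg/mL.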

Staphylococcus aureus [9] = test: Minimum against Staphylococcus aureus 10649 (erythromycin susceptible strain); format: functional; how it was run: as §1
Streptococcus pneumoniae [10] = test: Cell free inhibiting activity against erythromycin-susceptible strain Streptococcus pneumoniae 5635 (Wild type ribosomes for transcription/translation assay); format: functional; how it was run: as §2
[11] = Minimum inhibitory concentration against Streptococcus pyogenes 930MLSB; format: functional; how it was run: as §1
[12] = Minimum inhibitory concentration against Streptococcus pyogenes PIU2548 efflux; format: functional; how it was run: as §1
[13] = Minimum inhibitory concentration against Streptococcus pyogenes EES 61 Ery-S; format: functional; how it was run: as §1
Streptococcus pneumoniae [14] = test: Minimum inhibitory concentration against Streptococcus pneumoniae 5649 efflux; format: functional; how it was run: as §1
[15] = Minimum inhibitory concentration againstH. influenzae DILL Amp-R; format: functional; settings: Haemophilus influenzae; how it was run: as §3
Streptococcus pneumoniae [16] = test: Minimum inhibitory concentration against Streptococcus pneumoniae ATCC 6303 Ery-S; format: functional; how it was run: as §1
Staphylococcus aureus [17] = test: Minimum inhibitory concentration against Staphylococcus aureus A 5278 MLSB-c; format: functional; how it was run: as §1
[18] = Minimum inhibitory concentration against Streptococcus pneumoniae 5737 MLSB; format: functional; how it was run: as §1
Staphylococcus aureus [19] = test: Minimum inhibitory concentration against Staphylococcus aureus ATCC 6538PEry-S; format: functional; settings: ATCC 6538P; how it was run: as §1
Staphylococcus aureus [20] = test: Minimum inhibitory concentration against Staphylococcus aureus A 5177 MLSB-i; format: functional; how it was run: as §1
Streptococcus pneumoniae [21] = test: Cell free inhibiting activity against MLSB-resistant strain Streptococcus pneumoniae 1813 (methylated ribosomes for transcription/translation assay)

Work on `CC[C@H]1OC(=O)[C@H](C)[C@@H](O[C@H]2C[C@@](C)(OC)[C@@H](O)[C@H](C)O2)[C@H](C)[C@@H](O[C@@H]2O[C@H](C)C[C@H](N(C)C)[C@H]2O)[C@](C)(O)C[C@@H](C)CN(C)[C@H](C)[C@@H](O)[C@]1(C)O` [AZITHROMYCIN] yielded an ED50 (Mus musculus [1]) of 24.8 mg/kg, an ED50 (Mus musculus [2]) of 18.8 mg/kg and an IC50 (Streptococcus pneumoniae [3]) of over 500000 nM. It also gave an MIC (Streptococcus pneumoniae [4]) of 0.12 µg/mL (≈ 0.16 µM), an IC50 (Streptococcus pneumoniae [5]) of 170 nM and an MIC (Staphylococcus aureus [6]) of 0.78 µg/mL (≈ 1.04 µM).

Work on `CC[C@H]1OC(=O)[C@H](C)[C@@H](O[C@H]2C[C@@](C)(OC)[C@@H](O)[C@H](C)O2)[C@H](C)[C@@H](O[C@@H]2O[C@H](C)C[C@H](N(C)C)[C@H]2O)[C@](C)(OC)C[C@@H](C)C(=O)[C@H](C)[C@@H](O)[C@]1(C)O` [CLARITHROMYCIN] yielded an ED50 (Mus musculus [1]) of 16.7 mg/kg, an ED50 (Mus musculus [7]) of 27.9 mg/kg and an IC50 (Streptococcus pneumoniae [3]) of over 500000 nM. The MIC (Streptococcus pneumoniae [8]) was 0.03 µg/mL (≈ 0.0401 µM), the IC50 (Streptococcus pneumoniae [5]) was 90 nM and the MIC (Staphylococcus aureus [9]) was 0.2 µg/mL (≈ 0.267 µM).

Compound `CC[C@H]1OC(=O)[C@H](C)[C@@H](O[C@H]2C[C@@](C)(OC)[C@@H](O)[C@H](C)O2)[C@H](C)[C@@H](O[C@@H]2O[C@H](C)C[C@H](N(C)C)[C@H]2O)[C@](C)(O)C[C@@H](C)C(=O)[C@H](C)[C@@H](O)[C@]1(C)O` [ERYTHROMYCIN] has an IC50 (Streptococcus pneumoniae [10]) of 120 nM, an MIC [11] of over 128 µg/mL and an MIC [12] of 16 µg/mL (≈ 21.8 µM). The MIC [13] was 0.06 µg/mL (≈ 0.0818 µM), the MIC (Streptococcus pneumoniae [14]) was 32 µg/mL (≈ 43.6 µM) and the MIC [15] was 8 µg/mL (≈ 10.9 µM). For the same compound, the MIC (Streptococcus pneumoniae [16]) was 0.06 µg/mL (≈ 0.0818 µM), the MIC (Staphylococcus aureus [17]) was over 100 µg/mL and the MIC [18] was over 128 µg/mL. For the same compound, the MIC (Staphylococcus aureus [19]) was 0.2 µg/mL (≈ 0.273 µM), the MIC (Staphylococcus aureus [20]) was 6.2 µg/mL (≈ 8.45 µM) and the IC50 (Streptococcus pneumoniae [21]) was over 500000 nM.
